# Assay results published in ChEMBL document CHEMBL5325420, “Discovery of a spirocyclic 3-bromo-4,5-dihydroisoxazole covalent inhibitor of hGAPDH with antiproliferative activity against pancreatic cancer cells” (Eur J Med Chem, 2023).
# Calls of active or inactive are those of the source. No cut-off for these calls is given here.
# How the values were obtained:
# [1] = molecular target: Glyceraldehyde-3-phosphate dehydrogenase (Homo sapiens) (UniProt P04406); test: Covalent inhibition of human recombinant his tagged GAPDH expressed in Escherichia coli at 100 uM measured after 3 hrs by spectrophotometric analysis relative to control
# In short: (§1)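 His-tagged hGAPDH from E. coli, 2 μM, preincubated at 25 °C with 10, 50 or 100 μM inhibitor for 30 min or 3 h in 10 mM TEA, 5 mM EDTA, 10 mM arsenate, pH 7.6. Residual activity of aliquots (enzyme 30–50 nM) measured with 1.5 mM NAD+, 100 μM DL-GAP, NADH at 340 nm, 25 °C. Relative to untreated enzyme; independent duplicates, mean ± SD.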
# [2] = molecular target: Glyceraldehyde-3-phosphate dehydrogenase (Homo sapiens) (UniProt P04406); test: Covalent inhibition of human recombinant his tagged GAPDH expressed in Escherichia coli assessed as residual activity at 100 uM measured after 3 hrs by spectrophotometric analysis; in short: as §1
# [3] = molecular target: Glyceraldehyde-3-phosphate dehydrogenase (Homo sapiens) (UniProt P04406); test: Binding affinity to human recombinant his tagged GAPDH expressed in Escherichia coli assessed as pseudo first order reaction at 2 mM at pH 7 in presence of beta mercaptoethanol measured for 1 hr by HPLC method
# [4] = molecular target: Glyceraldehyde-3-phosphate dehydrogenase (Homo sapiens) (UniProt P04406); test: Binding affinity to human recombinant his tagged GAPDH expressed in Escherichia coli assessed elimination of racker band at measured after 30 hrs by spectrophotometric analysis
# In short: (§2)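 Racker band loss. 100 μM His-tagged hGAPDH (expressed in E. coli) with 200 μM inhibitor in 10 mM TEA, 5 mM EDTA, 10 mM KH2PO4, pH 7.6. Absorbance at 340 nm followed until reaction completion; traces fitted to a kinetic equation.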
# [5] = molecular target: Glyceraldehyde-3-phosphate dehydrogenase (Homo sapiens) (UniProt P04406); test: Binding affinity to human recombinant his tagged GAPDH expressed in Escherichia coli assessed as time constant at 200 uM measured after 30 hrs by spectrophotometric analysis; in short: as §2
# [6] = molecular target: Glyceraldehyde-3-phosphate dehydrogenase (Homo sapiens) (UniProt P04406); test: Binding affinity to human recombinant his tagged GAPDH expressed in Escherichia coli assessed as absolute rate constant at 2 mM at pH 7 in presence of beta mercaptoethanol measured for 1 hr by HPLC method
# [7] = molecular target: Glyceraldehyde-3-phosphate dehydrogenase (Homo sapiens) (UniProt P04406); test: Binding affinity to human recombinant his tagged GAPDH expressed in Escherichia coli assessed as time constant at 200 uM measured after 1 min by spectrophotometric analysis; in short: as §2
# [8] = molecular target: Glyceraldehyde-3-phosphate dehydrogenase (Homo sapiens) (UniProt P04406); test: Covalent inhibition of human recombinant his tagged GAPDH expressed in Escherichia coli at 50 uM measured after 30 mins by spectrophotometric analysis relative to control; in short: as §1
# [9] = molecular target: Glyceraldehyde-3-phosphate dehydrogenase (Homo sapiens) (UniProt P04406); test: Inhibition of human recombinant his tagged GAPDH expressed in Escherichia coli at 10 uM incubated for 48 hrs relative to control
# In short: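 Recombinant hGAPDH, 2 μM, with 10 μM inhibitor for 48 h at 37 °C in TEA/EDTA buffer, pH 7.6. Residual activity measured by the arsenate/NAD+/GAP assay, NADH at 340 nm, 25 °C. Expressed versus untreated enzyme; independent duplicates, mean ± SD.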
# [10] = molecular target: Glyceraldehyde-3-phosphate dehydrogenase (Homo sapiens) (UniProt P04406); test: Inhibition of recombinant his tagged-GAPDH in human PANC-1 cells expressed in Escherichia coli at 100 uM relative to control
# PaCa-44 [11] = test: Antiproliferative activity against human PaCa-44 cells assessed as reduction in cell growth at 100 uM incubated for 48 hrs by crystal violet staining based analysis; type: functional
# In short: (§3)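 PDAC lines and normal fibroblasts in DMEM-Glutamax, 10% FBS, 50 μg/ml gentamicin, 37 °C, 5% CO2. Seeded 5×10^3 cells/well for PDAC lines and 8×10^3 cells/well for fibroblasts. After 24 h, treated 48 h with 1–100 μM from 100 mM DMSO stocks. Crystal Violet read at A595, normalized to untreated cells. Mean ± SD (n = 4).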
# [12] = Antiproliferative activity in human PaCa-3 cells habouring wild type p53 assessed as decrease in cell growth at 5 uM measured after 48 hrs by Crystal violet staining based analysis relative to control; type: functional; design: scale not given: the % may be the effect or the level left
# In short: (§4)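 PaCa-3 (wt p53) and mutant-p53 PDAC lines exposed 48 h to 5 or 10 μM. Growth by Crystal Violet staining, each line normalized to its own untreated control. Mean ± SD, n = 4.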
# Fibroblast = test: Antiproliferative activity against human Fibroblast assessed as reduction in cell growth at high concentration incubated for 48 hrs by crystal violet staining based analysis relative to control; type: functional; design: scale not given: the % may be the effect or the level left; in short: as §3
# PaCa-3 = test: Antiproliferative activity against human PaCa-3 cells assessed as reduction in cell growth at 1 to 100 uM incubated for 48 hrs by crystal violet staining based analysis; type: functional; conditions: dose 1-100 µM; in short: as §3
# [13] = Antiproliferative activity in human PaCa-3 cells measured after 48 hrs by Crystal violet staining based analysis; type: functional, cell-based; conditions: Paca3, 48 h
# In short: (§5)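 IC50 from Crystal Violet growth curves. Cells in DMEM-Glutamax with 10% FBS, seeded, then exposed after 24 h to 1–100 μM for 48 h. A595 normalized to untreated cells. Three independent experiments.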
# [14] = molecular target: Glyceraldehyde-3-phosphate dehydrogenase (Homo sapiens) (UniProt P04406); test: Inhibition of recombinant his tagged-GAPDH in human PaCa-3 cells expressed in Escherichia coli at 100 uM relative to control
# PANC-1 [15] = test: Antiproliferative activity in human PANC-1 cells habouring p53 mutant/R273H assessed as decrease in cell growth at 10 uM measured after 48 hrs by Crystal violet staining based analysis; type: functional; in short: as §4
# [16] = molecular target: Glyceraldehyde-3-phosphate dehydrogenase (Homo sapiens) (UniProt P04406); test: Covalent inhibition of human recombinant his tagged GAPDH expressed in Escherichia coli at 10 uM measured after 30 mins by spectrophotometric analysis relative to control; in short: as §1
# PANC-1 [17] = test: Antiproliferative activity against human PANC-1 cells assessed as reduction in cell growth at 1 to 100 uM incubated for 48 hrs by crystal violet staining based analysis; type: functional; conditions: dose 1-100 µM; in short: as §3
# [18] = molecular target: Glyceraldehyde-3-phosphate dehydrogenase (Homo sapiens) (UniProt P04406); test: Inhibition of recombinant his tagged-GAPDH in human PaCa-44 cells expressed in Escherichia coli at 100 uM relative to control
# MIA PaCa-2 [19] = test: Antiproliferative activity in human MIA PaCa-2 cells habouring p53 mutant/R248W assessed as decrease in cell growth at 10 uM measured after 48 hrs by Crystal violet staining based analysis; type: functional; in short: as §4
# PaCa-44 [20] = test: Antiproliferative activity against human PaCa-44 cells assessed as reduction in cell growth at 1 to 100 uM incubated for 48 hrs by crystal violet staining based analysis; type: functional; conditions: dose 1-100 µM; in short: as §3
# MIA PaCa-2 [21] = test: Antiproliferative activity in human MIA PaCa-2 cells measured after 48 hrs by Crystal violet staining based analysis; type: functional, cell-based; conditions: MIA PaCa-2, 48 h; in short: as §5
# [22] = molecular target: Glyceraldehyde-3-phosphate dehydrogenase (Homo sapiens) (UniProt P04406); test: Binding affinity to human recombinant his tagged GAPDH expressed in Escherichia coli assessed elimination of racker band measured within 1 min by spectrophotometric analysis; in short: as §2
# PANC-1 [23] = test: Antiproliferative activity in human PANC-1 cells measured after 48 hrs by Crystal violet staining based analysis; type: functional, cell-based; conditions: PANC-1, 48 h; in short: as §5
# PaCa-44 [24] = test: Antiproliferative activity in human PaCa-44 cells habouring p53 mutant/C176S assessed as decrease in cell growth at 10 uM measured after 48 hrs by Crystal violet staining based analysis; type: functional; in short: as §4
# MIA PaCa-2 [25] = test: Antiproliferative activity against human MIA PaCa-2 cells assessed as reduction in cell growth at 1 to 100 uM incubated for 48 hrs by crystal violet staining based analysis; type: functional; conditions: dose 1-100 µM; in short: as §3
# [26] = Antiproliferative activity in human PaCa-44 cells measured after 48 hrs by Crystal violet staining based analysis; type: functional, cell-based; conditions: PaCa-44, 48 h; in short: as §5
# Sequence of Glyceraldehyde-3-phosphate dehydrogenase (Homo sapiens) (P04406 2-335 limits assumed): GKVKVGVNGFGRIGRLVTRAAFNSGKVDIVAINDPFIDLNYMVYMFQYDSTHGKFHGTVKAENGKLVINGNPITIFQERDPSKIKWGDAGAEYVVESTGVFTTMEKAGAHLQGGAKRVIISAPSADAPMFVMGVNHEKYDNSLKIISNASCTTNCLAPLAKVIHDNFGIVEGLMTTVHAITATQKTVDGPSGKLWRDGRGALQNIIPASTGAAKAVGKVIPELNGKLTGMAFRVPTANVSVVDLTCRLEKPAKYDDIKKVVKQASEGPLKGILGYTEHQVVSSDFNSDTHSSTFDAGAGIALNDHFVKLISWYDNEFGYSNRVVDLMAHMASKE
structure (smiles),measurement,setting,value
O=C(O)c1cccc(C2CC(Br)=NO2)c1 (centres undefined),inhibition,[1],20%
Oc1ccc(C2CC(Br)=NO2)cc1 (centres undefined),inhibition,[1],40%
NS(=O)(=O)c1ccc(C2CC(Br)=NO2)cc1 (centres undefined),inhibition,[2],inactive
BrC1=NOC(c2ccccc2)C1 (centres undefined),K,[3],6.62 10^-5/s
same,inhibition,[4],inactive
same,K,[5],908 min
same,K,[6],1.1 10^-4/M/s
same,inhibition,[1],40%
O=S(=O)(O)c1ccc(C2CC(Br)=NO2)cc1 (centres undefined),inhibition,[1],20%
CC(C)[C@H]1CC[C@@]2(CO2)[C@H]2C(=O)OCC(C(=O)O)=C[C@H]12,K,[7],0.701 min
BrC1=NOC(c2cccs2)C1 (centres undefined),inhibition,[2],inactive
O=C(O)c1ccc(C2CC(Br)=NO2)cc1 (centres undefined),K,[3],1.11 10^-6/s
same,K,[6],1.84 10^-6/M/s
same,inhibition,[1],40%
C=CC(=O)N1CCC[C@@H](n2nc(-c3ccc(Oc4ccccc4)cc3)c3c(N)ncnc32)C1,K,[6],10.4 10^-4/M/s
BrC1=NOC(c2ccc(-c3nnn[nH]3)cc2)C1 (centres undefined),inhibition,[2],inactive
O=C(O)c1ccc(C2CC(Br)=NO2)s1 (centres undefined),inhibition,[1],20%
O=C(O)c1ccc2c(c1)CCCC21CC(Br)=NO1 (centres undefined),inhibition,[8],100%
same,inhibition,[9],40%
same,inhibition,[10],30%
same,K,[3],< 1 10^-8/s
same,K,[6],< 1 10^-8/M/s
same,inhibition,[1],40%
same,Activity,PaCa-44 [11],Active
O=C(O)c1ccccc1C1CC(Br)=NO1 (centres undefined),inhibition,[2],inactive
BrC1=NOC2(CCCc3ccccc32)C1 (centres undefined),Activity,[12],42%
same,Activity,Fibroblast,20%
same,inhibition,[8],100%
same,Activity,PaCa-3,Active
same,inhibition,[9],100%
same,IC50,[13],4.69 µM
same,inhibition,[10],100%
same,inhibition,[14],100%
same,Activity,PANC-1 [15],Active
same,K,[3],5.25 10^-6/s
same,K,[6],8.75 10^-6/M/s
same,inhibition,[1],40%
same,inhibition,[16],100%
same,Activity,PANC-1 [17],Active
same,inhibition,[18],100%
same,Activity,MIA PaCa-2 [19],Active
same,Activity,PaCa-44 [20],Active
same,IC50,MIA PaCa-2 [21],15.2 µM
same,K,[7],0.2 min
same,inhibition,[22],Active
same,IC50,PANC-1 [23],21.7 µM
same,Activity,PaCa-44 [24],Active
same,Activity,MIA PaCa-2 [25],Active
same,IC50,[26],16.2 µM
